Results from different studies.
RET K758M: Proto-oncogene tyrosine-protein kinase receptor Ret (RET, Homo sapiens, UniProt P07949, K758M)
RET: Proto-oncogene tyrosine-protein kinase receptor Ret (RET, Homo sapiens, UniProt P07949)
RET V804L: Proto-oncogene tyrosine-protein kinase receptor Ret (RET, Homo sapiens, UniProt P07949, V804L)
RET V804M: Proto-oncogene tyrosine-protein kinase receptor Ret (RET, Homo sapiens, UniProt P07949, V804M)
RET M918T: Proto-oncogene tyrosine-protein kinase receptor Ret (RET, Homo sapiens, UniProt P07949, M918T)

SMILES	target	effect on	action	technique	tested at	endpoint	value
CO[C@]1(C(=O)N[C@@H](C)c2ccc(-n3cc(F)cn3)nc2)CC[C@H](c2nc(C)cc(Nc3cc(C)[nH]n3)n2)CC1	RET K758M	thermal stability		DSF	10 µM	ΔTm	14.2 °C
COc1cc(NC(=O)Nc2cc(OC)c3nc(NC(=O)c4ccccc4)sc3c2)cc(OC)c1	RET	enzyme activity	inhibitor	radiometric	10 µM	remaining activity	101%
CCCOc1ccc(OC)c(F)c1C(=O)c1ccc(C(=O)N[C@@H]2CNC[C@H]2NC(=O)c2ccc3[nH]ncc3c2)cc1	RET	enzyme activity	inhibitor		0.5 µM	remaining activity	54%
Cc1ccc(NC(=O)c2ccc(C)c(C(F)(F)F)c2)cc1C#Cc1nn(C2CCC(O)CC2)c2ncnc(N)c12 (stereo not drawn)	RET	cell-free assay			10 µM	remaining signal	2%
Cc1cc(NC(=O)c2cccc3cc(-c4cccc5[nH]nc(N)c45)ccc23)ccc1F	RET V804L	enzyme activity	inhibitor		0.1 µM	activity vs control	116%
c1cnn2ncc(-c3ccnc(N4CCC45COC5)n3)c2c1	RET V804L	binding			1 µM	remaining binding	91%
Cc1cc(C)c(-n2ccn3nc(-c4cccnc4)cc23)cc1NC(=O)c1cc(C#N)cc(S(F)(F)(F)(F)F)c1	RET V804M	cell-free assay		competition with immobilised ligand	0.1 µM	remaining binding	94.5%
Cc1cc(NC(=O)Nc2ccc(F)cc2)cc2sc(NC(=O)c3ccccc3)nc12	RET	enzyme activity	inhibitor	radiometric	0.1 µM	remaining activity	146%
CCCCN(CCCC)C(=O)CN1C[C@H](c2cc(OC)c3c(c2)OCO3)[C@@H](C(=O)O)[C@@H]1CC(C)(C)CCC	RET V804M	cell-free assay		competition with immobilised ligand	1 µM	remaining binding	100%
C#Cc1cccc(Nc2ncnc3cc(OCCOC)c(OCCOC)cc23)c1	RET	cell-free assay			0.5 µM	remaining signal	48.6%
O=C(Nc1cccnn1)N1CCC(=Cc2cccc(Oc3ccc(C(F)(F)F)cn3)c2)CC1	RET V804M	cell-free assay		competition with immobilised ligand	1 µM	remaining binding	100%
COCC(=O)Nc1cc(C(=O)NCCc2cnn(C)c2)cc2ncn(CCc3ccccc3)c12	RET	enzyme activity	inhibitor	radiometric	0.1 µM	remaining activity	118%
C[C@@H]1CCN(c2nccc(-c3cnn4ncccc34)n2)C1	RET V804M	binding			1 µM	remaining binding	88%
COc1cc2c(N3CCN(C(=O)Nc4ccc(OC(C)C)cc4)CC3)ncnc2cc1OCCCN1CCCCC1	RET	cell-free assay			0.5 µM	remaining signal	91.5%
CN(C)c1ncc(F)c(-c2cnn3ncccc23)n1	RET M918T	binding			1 µM	remaining binding	96%
COc1ccc(CN2C3CC2CN(c2ccc(-c4cc(OCC(C)(C)O)cn5ncc(C#N)c45)cn2)C3)cn1	RET K758M	thermal stability		DSF	10 µM	ΔTm	11.9 °C
COc1cc(NC(=O)Nc2cccc(Br)c2)cc2sc(NC(=O)c3ccccc3)nc12	RET	enzyme activity	inhibitor	radiometric	10 µM	remaining activity	127%
O=C1Nc2ccc(Cl)cc2C1=Cc1cc(Cl)c(O)c(Cl)c1	RET	cell-free assay			0.5 µM	remaining signal	80.4%

SMILES	target	effect on	action	technique	tested at	endpoint	value
Cc1cnn2ncc(-c3ccnc(N(C)C)n3)c2c1	RET V804M	binding			1 µM	remaining binding	100%
CNC(=O)c1cc(Oc2ccc(NC(=O)Nc3ccc(Cl)c(C(F)(F)F)c3)cc2)ccn1	RET	cell-free assay			0.5 µM	remaining signal	1.78%
CC(C)(O)c1cncc(-c2nc3ccc(F)cc3n2C2CC2)c1	RET	cell-free assay		competition with immobilised ligand	1 µM	remaining binding	100%
CN(CCCC(F)(F)F)c1nccc(-c2cnn3ncccc23)n1	RET V804M	binding			1 µM	remaining binding	100%
Nc1ncnc2occ(-c3ccc(NC(=O)Nc4cc(C(F)(F)F)ccc4F)cc3)c12	RET V804M	cell-free assay			20 µM	remaining signal	0%
CC/C(=N\NC(=O)NCc1cccc(O)c1)c1ccc(O)c(C)c1O	Proto-oncogene tyrosine-protein kinase receptor Ret (RET, Homo sapiens, UniProt P07949, S891A)	enzyme activity	inhibitor		0.1 µM	inhibition	6.2%
COc1cc(NC(=O)Nc2ccc(Br)cc2)cc2sc(NC(=O)c3ccccc3)nc12	RET	enzyme activity	inhibitor	radiometric	10 µM	remaining activity	106%
CN(c1nccc(-c2cnn3ncccc23)n1)C1CC1	RET V804M	binding			1 µM	remaining binding	100%
Cc1cccc(NC(=O)CNC(=O)c2ccccc2NS(=O)(=O)c2ccc3[nH]c(=O)[nH]c3c2)c1C	RET	enzyme activity	inhibitor	radiometric	0.1 µM	remaining activity	114%
N[C@H]1CCN(c2nccc(-c3cnn4ncccc34)n2)C1	RET M918T	binding			1 µM	remaining binding	90%
CS(=O)(=O)N1CCCC(NC(=O)[C@H](CCC2CCCCC2)NC(=O)c2ccc(CNc3ncnc4c3nnn4-c3ccccc3)cc2)C1 (stereo partly drawn)	RET M918T	cell-free assay		competition with immobilised ligand	0.1 µM	remaining binding	93%
COc1cc2ncnc(Nc3ccc(Oc4ccccc4)cc3C)c2cc1OC	RET V804L	enzyme activity	inhibitor		1 µM	inhibition	3%
CCC(=N\O)/C(C)=C/c1ccc(F)cc1	RET M918T	cell-free assay		competition with immobilised ligand	1 µM	remaining binding	100%
CCOC(=O)N1CCN(c2nc(Nc3ccc(C)cc3)c3nn[nH]c3n2)CC1	RET	enzyme activity	inhibitor	radiometric	0.1 µM	remaining activity	128%
Cc1c(NC(=O)c2cc(C(N)=O)nc3cc(F)ccc23)c(C(F)(F)F)nn1Cc1ccc(C(C)(C)C)cc1	RET V804M	cell-free assay		competition with immobilised ligand	1 µM	remaining binding	100%
Cc1cnc(NC2CCOCC2)nc1-n1cnc(C(=O)NC(CN)c2cc(F)cc(Cl)c2)c1 (stereo not drawn)	RET	enzyme activity	inhibitor	radiometric	1 µM	remaining activity	111%
CCc1cccc(NC(=O)c2cc(-c3ccc(OC)c(S(N)(=O)=O)c3)[nH]n2)c1	RET	enzyme activity	inhibitor	radiometric	10 µM	remaining activity	92.5%
CC(=O)Nc1c(C(C)=O)c(=O)n(C)c2nc(-c3ccc(Cl)cc3Cl)c(-c3ccc(Cl)cc3)cc12	RET	cell-free assay		competition with immobilised ligand	1 µM	remaining binding	100%
